Columns and labels:
[1] = target: T1, Dual specificity tyrosine-phosphorylation-regulated kinase 1A (Homo sapiens, UniProt Q13627); test: Inhibition of recombinant human N-terminal His6-tagged DYRK1A catalytic domain expressed in Escherichia coli BL21(DE3) cells using KKISGRLSPIMTEQ-NH2 as substrate incubated for 15 mins in presence of [gamma-32P]ATP
[2] = target: Dual specificity tyrosine-phosphorylation-regulated kinase 1B (Homo sapiens, UniProt Q9Y463); test: Inhibition of full length recombinant human GST-tagged DYRK1B expressed in insect cells using KKISGRLSPIMTEQ-NH2 as substrate incubated for 15 mins in presence of [gamma-32P]ATP
Dual specificity tyrosine-phosphorylation-regulated kinase 1B, sequence (Q9Y463 whole entry): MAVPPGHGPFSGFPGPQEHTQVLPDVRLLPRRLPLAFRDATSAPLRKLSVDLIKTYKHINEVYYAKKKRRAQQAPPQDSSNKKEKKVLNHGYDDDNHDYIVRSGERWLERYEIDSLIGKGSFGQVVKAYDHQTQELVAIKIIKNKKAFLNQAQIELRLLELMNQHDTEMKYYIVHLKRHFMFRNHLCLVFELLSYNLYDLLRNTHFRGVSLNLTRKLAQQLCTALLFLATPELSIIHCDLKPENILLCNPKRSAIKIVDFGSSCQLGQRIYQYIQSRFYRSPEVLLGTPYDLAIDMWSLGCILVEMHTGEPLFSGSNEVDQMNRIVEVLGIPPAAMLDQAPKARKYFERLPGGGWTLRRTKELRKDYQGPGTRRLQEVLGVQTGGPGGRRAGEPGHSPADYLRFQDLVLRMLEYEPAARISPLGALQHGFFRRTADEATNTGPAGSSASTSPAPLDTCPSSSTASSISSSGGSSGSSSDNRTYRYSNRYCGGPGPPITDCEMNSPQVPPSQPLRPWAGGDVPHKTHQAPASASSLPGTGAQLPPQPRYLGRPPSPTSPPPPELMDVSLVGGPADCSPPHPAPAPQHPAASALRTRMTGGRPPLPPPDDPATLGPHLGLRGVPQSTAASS

[3] = target: T2, Dual specificity tyrosine-phosphorylation-regulated kinase 2 (Homo sapiens, UniProt Q92630); test: Inhibition of recombinant human N-terminal GST-tagged DYRK2 expressed in Escherichia coli BL21(DE3) cells using KKISGRLSPIMTEQ-NH2 as substrate incubated for 15 mins in presence of [gamma-32P]ATP; conditions: read-out: IC50
T2 sequence (Q92630 whole entry): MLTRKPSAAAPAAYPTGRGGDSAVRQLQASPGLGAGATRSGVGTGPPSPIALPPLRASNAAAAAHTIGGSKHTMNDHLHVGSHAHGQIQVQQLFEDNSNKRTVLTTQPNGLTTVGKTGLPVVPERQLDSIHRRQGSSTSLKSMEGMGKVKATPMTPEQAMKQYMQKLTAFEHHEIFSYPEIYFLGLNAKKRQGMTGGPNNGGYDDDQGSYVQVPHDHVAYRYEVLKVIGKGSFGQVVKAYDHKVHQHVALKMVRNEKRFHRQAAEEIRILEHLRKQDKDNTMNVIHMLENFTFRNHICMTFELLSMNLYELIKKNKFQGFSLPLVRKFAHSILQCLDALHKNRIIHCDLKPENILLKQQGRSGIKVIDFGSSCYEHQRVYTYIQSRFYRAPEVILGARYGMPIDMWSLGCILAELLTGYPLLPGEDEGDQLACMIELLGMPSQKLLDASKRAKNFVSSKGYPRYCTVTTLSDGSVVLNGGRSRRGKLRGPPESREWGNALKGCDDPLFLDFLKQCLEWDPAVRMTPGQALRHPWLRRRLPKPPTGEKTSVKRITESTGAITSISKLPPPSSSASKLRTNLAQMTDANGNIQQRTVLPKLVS
Procedure, shortened: (§1)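 Purified recombinant kinase with 100 µM ATP. IC50 values are averages of at least two independent determinations.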

Casein kinase II = Casein kinase II (Homo sapiens, UniProt P19784+P67870+P68400); test: Inhibition of CK2 (unknown origin) using RRRDDDSDDD-NH2 as susbtrate incubated for 15 mins in presence of [gamma-32P]ATP; type: protein-complex assay
Casein kinase II, sequence (P67870 whole entry, the tested form may be a part): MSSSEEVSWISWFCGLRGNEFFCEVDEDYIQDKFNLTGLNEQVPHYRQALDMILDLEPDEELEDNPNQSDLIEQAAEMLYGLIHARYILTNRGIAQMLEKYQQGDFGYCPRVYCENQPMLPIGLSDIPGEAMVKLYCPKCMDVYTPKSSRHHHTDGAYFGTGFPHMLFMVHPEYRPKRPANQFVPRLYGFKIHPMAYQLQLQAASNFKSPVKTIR
Casein kinase II, sequence (P68400 whole entry, the tested form may be a part): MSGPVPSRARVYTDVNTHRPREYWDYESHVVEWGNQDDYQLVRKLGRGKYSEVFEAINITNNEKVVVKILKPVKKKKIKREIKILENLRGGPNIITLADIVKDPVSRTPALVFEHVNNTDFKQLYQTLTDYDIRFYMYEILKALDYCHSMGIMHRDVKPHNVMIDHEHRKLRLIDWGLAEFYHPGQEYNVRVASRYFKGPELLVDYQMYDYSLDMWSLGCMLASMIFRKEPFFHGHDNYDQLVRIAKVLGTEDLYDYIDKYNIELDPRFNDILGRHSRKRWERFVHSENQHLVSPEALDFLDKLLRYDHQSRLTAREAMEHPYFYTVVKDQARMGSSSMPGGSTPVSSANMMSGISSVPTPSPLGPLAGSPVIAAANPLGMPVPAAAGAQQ
Casein kinase II, sequence (P19784 whole entry, the tested form may be a part): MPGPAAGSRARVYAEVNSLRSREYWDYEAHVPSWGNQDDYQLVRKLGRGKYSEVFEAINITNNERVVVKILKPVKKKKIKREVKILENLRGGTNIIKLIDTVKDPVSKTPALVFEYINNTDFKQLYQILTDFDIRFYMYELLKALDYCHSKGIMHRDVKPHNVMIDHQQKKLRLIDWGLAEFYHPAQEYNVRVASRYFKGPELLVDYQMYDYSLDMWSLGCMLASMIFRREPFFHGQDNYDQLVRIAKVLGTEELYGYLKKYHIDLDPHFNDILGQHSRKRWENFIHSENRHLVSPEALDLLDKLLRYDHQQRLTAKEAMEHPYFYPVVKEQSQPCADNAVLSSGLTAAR

[4] = target: Dual specificity protein kinase CLK1 (Homo sapiens, UniProt P49759); test: Inhibition of recombinant human GST-tagged CLK1 catalytic domain (129 to 484 residues) expressed in Escherichia coli using GRSRSRSRSRSRSRSR as substrate incubated for 15 mins in presence of [gamma-32P]ATP; procedure, shortened: as §1
Dual specificity protein kinase CLK1, sequence (P49759 whole entry, the tested form may be a part): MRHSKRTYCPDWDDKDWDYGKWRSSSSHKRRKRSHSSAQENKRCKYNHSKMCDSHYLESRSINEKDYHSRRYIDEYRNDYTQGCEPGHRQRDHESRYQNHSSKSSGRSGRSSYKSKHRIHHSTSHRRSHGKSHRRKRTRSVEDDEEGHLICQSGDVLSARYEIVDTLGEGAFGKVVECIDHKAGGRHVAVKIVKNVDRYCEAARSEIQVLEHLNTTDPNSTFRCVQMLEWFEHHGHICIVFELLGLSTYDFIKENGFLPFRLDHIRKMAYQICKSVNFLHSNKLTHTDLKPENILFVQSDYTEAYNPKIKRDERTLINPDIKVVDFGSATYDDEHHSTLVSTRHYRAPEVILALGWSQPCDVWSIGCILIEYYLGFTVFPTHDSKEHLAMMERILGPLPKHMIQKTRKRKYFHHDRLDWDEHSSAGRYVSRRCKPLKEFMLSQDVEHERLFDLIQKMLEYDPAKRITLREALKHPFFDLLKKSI

[5] = target: Epidermal growth factor receptor (Homo sapiens, UniProt P00533); test: Inhibition of EGFR (unknown origin) incubated for 15 mins in presence of [gamma-32P]ATP; conditions: read-out: IC50
Epidermal growth factor receptor, sequence (P00533 whole entry): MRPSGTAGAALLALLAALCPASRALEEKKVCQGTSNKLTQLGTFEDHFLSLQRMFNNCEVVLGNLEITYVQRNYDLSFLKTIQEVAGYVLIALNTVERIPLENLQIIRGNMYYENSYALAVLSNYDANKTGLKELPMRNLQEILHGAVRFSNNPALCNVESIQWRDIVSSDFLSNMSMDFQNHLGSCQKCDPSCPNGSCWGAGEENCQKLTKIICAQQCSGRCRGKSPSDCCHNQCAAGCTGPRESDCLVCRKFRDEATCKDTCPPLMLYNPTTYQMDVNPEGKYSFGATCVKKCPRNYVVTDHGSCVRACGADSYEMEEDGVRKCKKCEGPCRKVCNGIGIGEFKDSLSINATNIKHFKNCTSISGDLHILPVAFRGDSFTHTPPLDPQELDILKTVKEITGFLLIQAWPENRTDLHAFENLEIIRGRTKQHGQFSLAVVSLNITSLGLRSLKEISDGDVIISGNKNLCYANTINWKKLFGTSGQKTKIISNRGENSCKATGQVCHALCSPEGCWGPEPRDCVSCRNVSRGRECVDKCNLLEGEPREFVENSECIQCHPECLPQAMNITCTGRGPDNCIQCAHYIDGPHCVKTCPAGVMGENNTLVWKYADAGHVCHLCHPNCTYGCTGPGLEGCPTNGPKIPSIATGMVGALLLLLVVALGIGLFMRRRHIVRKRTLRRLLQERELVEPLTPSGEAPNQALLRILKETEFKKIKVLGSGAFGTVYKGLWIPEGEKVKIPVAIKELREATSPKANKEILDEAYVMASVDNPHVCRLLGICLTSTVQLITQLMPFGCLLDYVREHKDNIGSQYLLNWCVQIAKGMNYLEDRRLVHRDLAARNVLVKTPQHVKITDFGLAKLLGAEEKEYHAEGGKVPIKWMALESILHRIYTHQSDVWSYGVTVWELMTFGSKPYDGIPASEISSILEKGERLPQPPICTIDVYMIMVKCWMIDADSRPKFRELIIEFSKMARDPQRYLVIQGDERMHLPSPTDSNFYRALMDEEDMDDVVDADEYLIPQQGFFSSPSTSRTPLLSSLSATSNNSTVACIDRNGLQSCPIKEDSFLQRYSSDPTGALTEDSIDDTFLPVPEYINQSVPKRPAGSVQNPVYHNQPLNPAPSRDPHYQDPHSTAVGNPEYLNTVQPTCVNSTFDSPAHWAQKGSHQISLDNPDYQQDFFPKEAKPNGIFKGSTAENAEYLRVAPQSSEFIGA
Procedure, shortened: (§2)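 Purified recombinant kinase assayed with 100 μM ATP. Values averaged from at least two independent determinations.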

[6] = target: Protein kinase C beta type (Homo sapiens, UniProt P05771); test: Inhibition of PKCbeta (unknown origin) incubated for 15 mins in presence of [gamma-32P]ATP; procedure, shortened: as §2
Protein kinase C beta type, sequence (P05771 whole entry, canonical isoform): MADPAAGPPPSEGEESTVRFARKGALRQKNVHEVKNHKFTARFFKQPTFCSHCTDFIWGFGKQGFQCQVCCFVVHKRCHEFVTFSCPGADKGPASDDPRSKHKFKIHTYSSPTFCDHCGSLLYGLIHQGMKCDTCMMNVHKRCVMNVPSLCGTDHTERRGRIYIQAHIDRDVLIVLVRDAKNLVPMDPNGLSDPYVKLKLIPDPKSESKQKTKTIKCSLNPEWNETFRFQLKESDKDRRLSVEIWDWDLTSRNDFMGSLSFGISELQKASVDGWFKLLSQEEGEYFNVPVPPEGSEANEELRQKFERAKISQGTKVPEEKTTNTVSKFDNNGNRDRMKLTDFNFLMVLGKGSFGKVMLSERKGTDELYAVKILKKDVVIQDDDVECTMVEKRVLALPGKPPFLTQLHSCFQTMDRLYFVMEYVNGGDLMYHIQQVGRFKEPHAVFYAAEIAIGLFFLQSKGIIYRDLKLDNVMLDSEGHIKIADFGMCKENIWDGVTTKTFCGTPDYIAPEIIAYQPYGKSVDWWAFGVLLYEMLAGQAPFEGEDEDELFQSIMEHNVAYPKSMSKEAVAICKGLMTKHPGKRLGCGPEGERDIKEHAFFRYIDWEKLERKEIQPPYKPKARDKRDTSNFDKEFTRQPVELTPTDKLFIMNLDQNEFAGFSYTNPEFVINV

[7] = target: Phosphatidylinositol 4,5-bisphosphate 3-kinase catalytic subunit alpha isoform (Homo sapiens, UniProt P42336); test: Inhibition of PI3K p110alpha (unknown origin)
Phosphatidylinositol 4,5-bisphosphate 3-kinase catalytic subunit alpha isoform, sequence (P42336 whole entry, canonical isoform): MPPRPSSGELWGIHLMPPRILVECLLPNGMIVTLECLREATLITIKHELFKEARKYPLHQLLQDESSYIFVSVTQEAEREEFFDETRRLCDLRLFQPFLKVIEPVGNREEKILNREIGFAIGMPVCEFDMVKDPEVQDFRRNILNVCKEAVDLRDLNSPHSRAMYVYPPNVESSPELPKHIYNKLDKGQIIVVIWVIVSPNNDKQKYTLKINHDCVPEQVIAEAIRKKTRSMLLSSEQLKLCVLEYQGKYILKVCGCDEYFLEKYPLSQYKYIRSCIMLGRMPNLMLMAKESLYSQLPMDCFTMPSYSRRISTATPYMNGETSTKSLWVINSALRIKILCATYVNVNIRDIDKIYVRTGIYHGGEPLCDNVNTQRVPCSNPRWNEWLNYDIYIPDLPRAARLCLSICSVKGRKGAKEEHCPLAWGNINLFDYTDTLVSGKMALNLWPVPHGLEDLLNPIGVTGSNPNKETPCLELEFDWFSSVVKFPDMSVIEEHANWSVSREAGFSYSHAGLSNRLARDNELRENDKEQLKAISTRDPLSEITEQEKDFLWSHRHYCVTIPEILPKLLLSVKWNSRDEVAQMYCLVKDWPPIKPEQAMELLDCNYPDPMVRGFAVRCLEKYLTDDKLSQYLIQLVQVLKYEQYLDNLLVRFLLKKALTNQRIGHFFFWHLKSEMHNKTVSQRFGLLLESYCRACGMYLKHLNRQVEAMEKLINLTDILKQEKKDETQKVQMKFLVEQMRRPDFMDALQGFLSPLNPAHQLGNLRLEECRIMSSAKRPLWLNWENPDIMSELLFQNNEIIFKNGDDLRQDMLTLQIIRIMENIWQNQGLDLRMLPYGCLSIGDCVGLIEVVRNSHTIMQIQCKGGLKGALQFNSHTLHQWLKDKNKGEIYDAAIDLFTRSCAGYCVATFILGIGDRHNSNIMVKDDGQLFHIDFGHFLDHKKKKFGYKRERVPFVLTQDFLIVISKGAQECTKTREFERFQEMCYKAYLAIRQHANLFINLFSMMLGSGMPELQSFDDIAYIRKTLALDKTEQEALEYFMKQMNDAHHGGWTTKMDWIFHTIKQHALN

[8] = target: Phosphatidylinositol 4,5-bisphosphate 3-kinase catalytic subunit delta isoform (Homo sapiens, UniProt O00329); test: Inhibition of PI3K p110delta (unknown origin)
[9] = target: Phosphatidylinositol 4,5-bisphosphate 3-kinase catalytic subunit gamma isoform (Homo sapiens, UniProt P48736); test: Inhibition of PI3K p110gamma (unknown origin)
[10] = target: T1, Dual specificity tyrosine-phosphorylation-regulated kinase 1A; test: Inhibition of tetracycline-inducible EGFP-DYRK1A (unknown origin) expressed in HEK293 cells coexpressing full length human EGFP-tau protein assessed as reduction in tau-Thr212 phosphorylation incubated overnight by immunoblotting assay
[11] = Half life in rat plasma at 1 uM by LC-MS/MS analysis; type: ADME, cell-free
Procedure, shortened: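 Pooled heparinized rat plasma incubated with 1 μM compound at 37 °C, sampled at 0, 5, 15, 30, 60 and 120 min. Reaction stopped with 5 volumes cold acetonitrile containing internal standard. Remaining compound quantified by LC-MS/MS. Half-life given as mean of two experiments.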

[12] = target: T3, Serine/threonine-protein kinase haspin (Homo sapiens) (UniProt Q8TF76); test: Inhibition of Haspin (unknown origin) at 5 uM relative to control
T3 sequence (whole entry): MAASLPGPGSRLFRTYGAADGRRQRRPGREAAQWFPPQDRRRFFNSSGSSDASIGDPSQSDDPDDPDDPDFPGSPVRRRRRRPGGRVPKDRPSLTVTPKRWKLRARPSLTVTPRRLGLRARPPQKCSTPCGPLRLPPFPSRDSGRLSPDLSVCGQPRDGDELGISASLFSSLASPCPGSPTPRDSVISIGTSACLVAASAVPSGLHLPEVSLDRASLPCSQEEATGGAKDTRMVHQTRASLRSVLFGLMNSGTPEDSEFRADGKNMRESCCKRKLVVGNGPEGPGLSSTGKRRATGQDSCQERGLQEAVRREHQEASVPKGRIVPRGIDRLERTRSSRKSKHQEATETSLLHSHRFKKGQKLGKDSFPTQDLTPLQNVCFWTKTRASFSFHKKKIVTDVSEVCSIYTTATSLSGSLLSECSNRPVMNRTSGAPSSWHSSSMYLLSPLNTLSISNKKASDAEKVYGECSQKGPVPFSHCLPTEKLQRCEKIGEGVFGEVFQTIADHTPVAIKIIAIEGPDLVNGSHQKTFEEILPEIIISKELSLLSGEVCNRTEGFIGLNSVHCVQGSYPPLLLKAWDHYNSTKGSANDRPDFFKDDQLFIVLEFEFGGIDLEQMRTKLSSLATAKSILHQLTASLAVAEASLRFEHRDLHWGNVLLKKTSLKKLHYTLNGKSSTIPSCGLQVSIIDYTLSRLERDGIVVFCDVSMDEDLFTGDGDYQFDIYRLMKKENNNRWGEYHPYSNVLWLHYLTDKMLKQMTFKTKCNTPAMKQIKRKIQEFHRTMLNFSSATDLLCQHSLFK

O=C1NC(=S)S/C1=C\c1ccc2ncccc2c1
IC50 [1]: 20 nM
IC50 [2]: 60 nM
IC50 [3]: 60 nM
IC50 (Casein kinase II): 40 nM
IC50 [4]: 200 nM
IC50 [5]: > 10000 nM
IC50 ([6]; read-out: IC50): > 10000 nM
IC50 [7]: 2.6 nM
IC50 [8]: 16.1 nM
IC50 [9]: 2.3 nM
IC50 [10]: 1400 nM

O=C1OCC/C1=C\c1ccc2ncsc2c1
half-life at 1 µM [11]: 3.1 h
IC50 [1]: 130 nM
IC50 [2]: 1050 nM
IC50 [3]: 60 nM
IC50 (Casein kinase II): > 10000 nM
IC50 [4]: > 10000 nM
IC50 [5]: > 10000 nM
IC50 [6]: Not Active
inhibition [12]: 75%
IC50 [10]: 200 nM

O=C1NC(=S)S/C1=C\c1ccc2ncsc2c1
half-life at 1 µM [11]: 1.68 h
IC50 [1]: 40 nM
IC50 [2]: 70 nM
IC50 [3]: 200 nM
IC50 (Casein kinase II): 60 nM
IC50 [4]: 100 nM
IC50 [5]: > 10000 nM
IC50 ([6]; read-out: IC50): 9200 nM
IC50 [7]: 2.2 nM
IC50 [8]: 12.4 nM
IC50 [9]: 2.3 nM
IC50 [10]: 2100 nM

CC1C/C(=C\c2ccc3c(c2)CCO3)C(=O)O1 (centres undefined)
half-life at 1 µM [11]: > 2 h
IC50 [1]: 170 nM
IC50 [2]: 2640 nM
IC50 [3]: 430 nM
IC50 (Casein kinase II): > 10000 nM
IC50 [4]: > 10000 nM
IC50 [5]: > 10000 nM
IC50 [6]: Not Active
inhibition [12]: 43%
IC50 [7]: 650 nM
IC50 [10]: 2100 nM

Source: ChEMBL document CHEMBL3774321, “Systematic diversification of benzylidene heterocycles yields novel inhibitor scaffolds selective for Dyrk1A, Clk1 and CK2” (Eur J Med Chem, 2016)
